According to ChEMBL document CHEMBL2321715, “Design and synthesis of novel 2-methyl-4,5-substitutedbenzo[f]-3,3a,4,5-tetrahydro-pyrazolo[1,5-d][1,4]oxazepin-8(7H)-one derivatives as telomerase inhibitors” (Bioorg Med Chem Lett, 2013):
Active and inactive are the calls of the source. No cut-off for these calls is given here.

system: not listed separately; experiment: Downregulation of cyclin D1 expression in human MGC803 cells after 48 hrs by Western blot analysis; assay type: functional, cell-based; conditions: MGC-803
Method in brief: (§1)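 MGC-803 cells exposed 48 h; lysed in RIPA buffer, protein measured by BCA, […] total protein run on SDS–PAGE and blotted to PVDF. Primary antibodies 1 h in TBS/Tween-20 (0.075%) with 3% Marvel: anti-TERT, anti-β-actin, anti-Cyclin D1, anti-phospho-AKT, anti-AKT, each 1:500. HRP secondaries, ECL detection. DMSO vehicle control; LY used as comparator.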

| Structure (SMILES) | Activity |
| --- | --- |
| CC1=NN2C(=O)COc3ccc(Cl)cc3C2C1 (centres undefined) | Active |
| CC1=NN2C(=O)COc3c(Br)cc(Br)cc3C2C1 (centres undefined) | Active |

system: not listed separately; experiment: Downregulation of TERT expression in human MGC803 cells after 48 hrs by Western blot analysis; assay type: functional, cell-based; conditions: MGC-803; method in brief: as §1

| Structure (SMILES) | Activity |
| --- | --- |
| CC1=NN2C(=O)COc3ccc(C(F)(F)F)cc3C2C1 (centres undefined) | Active |
| CC1=NN2C(=O)COc3cc(C)ccc3C2C1 (centres undefined) | Active |
| CC1=NN2C(=O)COc3ccc(Cl)cc3C2C1 (centres undefined) | Active |
| COc1cccc2c1OCC(=O)N1N=C(C)CC21 (centres undefined) | Active |
| CC1=NN2C(=O)COc3c(F)cccc3C2C1 (centres undefined) | Active |
| CC1=NN2C(=O)COc3c(Br)cc(Br)cc3C2C1 (centres undefined) | Active |

system: MGC-803; experiment: Inhibition of PI3K-mediated Akt phosphorylation in human MGC803 cells after 48 hrs by Western blot analysis; assay type: cell-based; conditions: not given; method in brief: as §1

| Structure (SMILES) | inhibition |
| --- | --- |
| CC1=NN2C(=O)COc3ccc(Cl)cc3C2C1 (centres undefined) | Active |
| CC1=NN2C(=O)COc3c(Br)cc(Br)cc3C2C1 (centres undefined) | Active |

molecular target: Telomerase reverse transcriptase (Homo sapiens, UniProt O14746); experiment: Inhibition of telomerase activity in human MGC803 cells after 24 hrs by TRAP-PCR-ELISA assay; conditions: not given
Sequence (O14746 whole entry): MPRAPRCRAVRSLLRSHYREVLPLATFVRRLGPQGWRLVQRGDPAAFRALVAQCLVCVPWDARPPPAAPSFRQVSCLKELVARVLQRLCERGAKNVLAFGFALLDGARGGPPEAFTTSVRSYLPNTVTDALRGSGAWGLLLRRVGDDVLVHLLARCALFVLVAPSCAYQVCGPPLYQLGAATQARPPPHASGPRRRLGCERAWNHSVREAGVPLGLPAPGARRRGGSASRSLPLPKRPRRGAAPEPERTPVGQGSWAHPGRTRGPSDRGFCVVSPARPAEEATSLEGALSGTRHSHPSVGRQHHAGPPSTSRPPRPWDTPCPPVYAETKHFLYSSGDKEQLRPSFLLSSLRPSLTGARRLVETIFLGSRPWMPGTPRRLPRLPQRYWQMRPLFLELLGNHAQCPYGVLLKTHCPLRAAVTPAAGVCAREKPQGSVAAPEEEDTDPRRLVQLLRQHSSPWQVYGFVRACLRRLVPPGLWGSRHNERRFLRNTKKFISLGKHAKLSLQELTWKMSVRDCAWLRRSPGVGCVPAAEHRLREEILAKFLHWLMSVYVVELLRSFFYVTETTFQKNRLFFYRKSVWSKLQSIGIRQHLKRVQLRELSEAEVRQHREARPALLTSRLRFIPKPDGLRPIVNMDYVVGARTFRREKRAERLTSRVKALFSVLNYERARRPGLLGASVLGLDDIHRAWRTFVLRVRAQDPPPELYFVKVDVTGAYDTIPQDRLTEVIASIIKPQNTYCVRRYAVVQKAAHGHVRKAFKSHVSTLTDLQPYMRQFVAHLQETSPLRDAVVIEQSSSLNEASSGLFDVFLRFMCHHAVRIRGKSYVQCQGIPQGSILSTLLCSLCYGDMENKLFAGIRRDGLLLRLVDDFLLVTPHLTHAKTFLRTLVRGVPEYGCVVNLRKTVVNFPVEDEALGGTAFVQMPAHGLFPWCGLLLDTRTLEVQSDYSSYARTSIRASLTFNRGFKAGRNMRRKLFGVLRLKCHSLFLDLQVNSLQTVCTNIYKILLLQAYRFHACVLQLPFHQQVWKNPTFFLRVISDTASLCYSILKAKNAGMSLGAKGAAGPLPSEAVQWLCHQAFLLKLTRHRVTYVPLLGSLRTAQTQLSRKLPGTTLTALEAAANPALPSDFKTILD

| Structure (SMILES) | IC50 |
| --- | --- |
| CC1=NN2C(=O)COc3ccc(C(F)(F)F)cc3C2C1 (centres undefined) | 3.14 µM |
| CC1=NN2C(=O)COc3cc(C)ccc3C2C1 (centres undefined) | 21.9 µM |
| CC[n+]1c(-c2ccccc2)c2cc(N)ccc2c2ccc(N)cc21 [HOMIDIUM BROMIDE] | 2.39 µM |
| CC1=NN2C(=O)COc3ccc(Cl)cc3C2C1 (centres undefined) | 1.71 µM |
| COc1cccc2c1OCC(=O)N1N=C(C)CC21 (centres undefined) | 10.8 µM |
| CC1=NN2C(=O)COc3cc([N+](=O)[O-])ccc3C2C1 (centres undefined) | 6.6 µM |
| CC1=NN2C(=O)COc3c(F)cccc3C2C1 (centres undefined) | 2.11 µM |
| CC1=NN2C(=O)COc3ccccc3C2C1 (centres undefined) | 14.8 µM |
| CC1=NN2C(=O)COc3c(Br)cc(Br)cc3C2C1 (centres undefined) | 0.78 µM |
